Test results published in the array DNA melting data of Ke et al. (doi:10.1101/2024.01.08.574731).

How the values were obtained:
[1] = melting temperature; fluorescence melt of hairpins on a sequencing array, two-state fit, raised by 9.35 °C to match UV melts; conditions: sodium 0.088 M
Summary of the method: (§1)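 Folding enthalpy and melting temperature come from bootstrapped two-state fits to Cy3 fluorescence of library hairpins carrying annealed Cy3 and quencher oligos on a sequenced MiSeq flow cell. Imaging was done in 50 mM Na-HEPES pH 8.0, 25 mM NaCl, stepping by 2.5 °C up to 60 °C, and signals were normalised to pre-quench Cy3 and to control constructs. Results of four replicates were combined by inverse variance, and fitted temperatures were raised by 9.35 °C to match UV melts.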

[2] = folding enthalpy; higher = less favourable; fluorescence melt of hairpins on a sequencing array, two-state fit; conditions: sodium 0.088 M
Summary of the method: as §1

Sequence	Tm [1] [°C]	folding enthalpy [2] [kcal/mol]
GATCGACTTATCGATC ((((((....))))))	51	-44.6
GATCGACTTGTCGATC ((((((....))))))	68.3	-43.2
GATCGAGACATCGATC ((((((....))))))	58.8	-38.9
GATCGAGACCTCGATC ((((((....))))))	56.7	-44.3
GATCGAGACGTCGATC ((((((....))))))	57.2	-37.3
GATCGAGAGTCGATC ((((((...))))))	49.4	-29.7
GATCGAGATCTCGATC ((((((....))))))	55.7	-50.6
GATCGAGCAATCGATC ((((((....))))))	57.7	-39.7
GATCGAGCTATCGATC ((((((....))))))	58.4	-43.4
GATCGAGGAAACTCGATC (((((((....)))))))	62.7	-44.5
GATCGAGGAAACTCGGTC ((.((((....)))).))	50.5	-30.4
GATCGAGGAATCGATC ((((((....))))))	55.9	-33.2
GATCGAGGGGTCGATC ((((((....))))))	45.6	-4.35
GATCGAGGGTCGATC ((((((...))))))	51	-32.3
GATCGAGTACTCGATC ((((((....))))))	58.8	-43.4
GATCGAGTATTCGATC ((((((....))))))	59.2	-40
GATCGAGTCTCGATC ((((((...))))))	53.2	-39.2
GATCGAGTGGTCGATC ((((((....))))))	53.9	-8.38
GATCGAGTTCTCGATC ((((((....))))))	55.9	-39.6
GATCGAGTTTTCGATC ((((((....))))))	54.2	-41.8
GATCGATAAGTCGATC ((((((....))))))	52.5	-44
GATCGATATGTCGATC ((((((....))))))	55	-41.9
GATCGATATTTCGATC ((((((....))))))	53.1	-44.3
GATCGATCGTCGATC ((((((...))))))	51.7	-28.7

Sequence	Tm [1] [°C]	folding enthalpy [2] [kcal/mol]
GATCGATCGTTCGATC ((((((....))))))	53.5	-36
GATCGATGTTCGATC ((((((...))))))	51	-29.4
GATCGATTATCGATC ((((((...))))))	52.7	-38.5
GATCGATTGCTCGATC ((((((....))))))	51.2	-31.9
GATCGATTGTCGATC ((((((...))))))	51.3	-35.5
GATCGATTTATCGATC ((((((....))))))	59.7	-44.8
GATCGCAACTGCGATC ((((((....))))))	69.2	-33.8
GATCGCAAGAGCGATC ((((((....))))))	67.8	-34
GATCGCACCGGCGATC ((((((....))))))	68.3	-33.7
GATCGCACTTGCGATC ((((((....))))))	69.1	-32.3
GATCGCAGTCGCGATC ((((((....))))))	68.5	-34.5
GATCGCAGTTGCGATC ((((((....))))))	68.6	-41.1
GATCGCATTGGCGATC ((((((....))))))	68.8	-33.2
GATCGCCAGGCGATC ((((((...))))))	67.1	-35.1
GATCGCCAGTGCGATC ((((((....))))))	64.4	-34.9
GATCGCCATCGCGATC ((((((....))))))	65	-31.5
GATCGCCCATGCGATC ((((((....))))))	67.6	-36.2
GATCGCCCCCGCGATC ((((((....))))))	66.8	-37.6
GATCGCCCCTGCGATC ((((((....))))))	67.2	-33.6
GATCGCCCGGCGATC ((((((...))))))	68.5	-40.9
GATCGCCCTGCGATC ((((((...))))))	67.8	-32
GATCGCCGAAAGGCAATC (((.(((....))).)))	44.8	-17.1
GATCGCCGAAAGGCCATC (((.(((....))).)))	38.6	-14.5
GATCGCCGCCGCGATC ((((((....))))))	66.6	-36

Sequence	Tm [1] [°C]	folding enthalpy [2] [kcal/mol]
GATCGCCGTTGCGATC ((((((....))))))	66.2	-53.2
GATCGCCTCGCGATC ((((((...))))))	68.7	-30.2
GATCGCCTGGCGATC ((((((...))))))	67.9	-35.7
GATCGCCTTTGCGATC ((((((....))))))	67.8	-38.6
GATCGCGAAAGCGAATC ((((((....))).)))	52.5	-14
GATCGCGAAAGCGAGATC ((((((....)))..)))	60.6	-13.8
GATCGCGAAAGCGGCATC ((((((....)))..)))	32.1	-7.52
GATCGCGAAAGCGTAATC ((((((....)))..)))	29.2	-8.8
GATCGCGAAAGCGTCATC ((((((....)))..)))	33.8	-7.57
GATCGCGATTGCGATC ((((((....))))))	68.7	-34.2
GATCGCGGAAACGCAATC (((.(((....))).)))	41.3	-22.6
GATCGCGGAAACGCGGTC ((.((((....)))).))	62.8	-22.8
GATCGCGTGGCGATC ((((((...))))))	69	-32.6
GATCGCGTGTGCGATC ((((((....))))))	68.5	-29.3
GATCGCTAAAGCGATC ((((((....))))))	67.1	-27.7
GATCGCTACTGCGATC ((((((....))))))	68.5	-34.5
GATCGCTAGAGCGATC ((((((....))))))	67.6	-34.2
GATCGCTAGGCGATC ((((((...))))))	68.4	-36.8
GATCGCTCAGGCGATC ((((((....))))))	67.9	-36.1
GATCGCTCGGGCGATC ((((((....))))))	69.2	-38.6
GATCGCTCGTGCGATC ((((((....))))))	67.2	-41.6
GATCGCTGAGGCGATC ((((((....))))))	68.5	-38.1
GATCGCTTACGCGATC ((((((....))))))	68.6	-31.8
GATCGCTTATGCGATC ((((((....))))))	68.1	-33.8

Sequence	Tm [1] [°C]	folding enthalpy [2] [kcal/mol]
GATCGCTTCCGCGATC ((((((....))))))	67.2	-36
GATCGCTTGGGCGATC ((((((....))))))	69.1	-27.7
GATCGGAAACGATC (((((....)))))	55.1	-28.7
GATCGGAAATCCGATC ((((((....))))))	54.5	-44.8
GATCGGAAGGCCGATC ((((((....))))))	53.9	-35.7
GATCGGAATCCCGATC ((((((....))))))	53.9	-36.3
GATCGGACAGCCGATC ((((((....))))))	52.4	-36.9
GATCGGACCACCGATC ((((((....))))))	56.9	-37.2
GATCGGACCCCCGATC ((((((....))))))	54.7	-32.9
GATCGGACCGCCGATC ((((((....))))))	54.6	-39.9
GATCGGACGGCCGATC ((((((....))))))	59.3	-45.5
GATCGGAGACCGATC ((((((...))))))	56.7	-30.9
GATCGGAGGGCCGATC ((((((....))))))	55.1	-37.3
GATCGGAGTCCCGATC ((((((....))))))	55.3	-33.8
GATCGGAGTCCGATC ((((((...))))))	54	-38.6
GATCGGATCACCGATC ((((((....))))))	57.5	-34
GATCGGCAAGCCGATC ((((((....))))))	67	-30.5
GATCGGCACACCGATC ((((((....))))))	59	-39.6
GATCGGCACCCCGATC ((((((....))))))	56.6	-31.8
GATCGGCACGCCGATC ((((((....))))))	67.8	-31.6
GATCGGCATGCCGATC ((((((....))))))	67.4	-44.7
GATCGGCATTCCGATC ((((((....))))))	57	-37.6
GATCGGCCCACCGATC ((((((....))))))	58.2	-41.5
